Experimental data gathered from unrelated publications.
Compare with care: the assays were run in different laboratories.
Target: Focal adhesion kinase 1 (PTK2, Homo sapiens, UniProt Q05397)

With `C[C@H](c1cccc(C#N)c1)n1cc(Cl)cc(C(N)=O)c1=N` the remaining binding was 100% (cell-free assay; competition with immobilised ligand; 1 µM).
`O=C(CSc1nc2nccnc2c(=O)n1CCc1ccccc1)Nc1nccs1` gave an inhibition of 6% (enzyme activity; inhibitor; 10 µM).
With `CC(=O)N1CCC(c2ccc(C(=O)NC(=N)N)cc2C(F)(F)F)CC1` the remaining binding was 100% (cell-free assay; competition with immobilised ligand; 1 µM).
With `Oc1cccc(-c2nc(N3CCOCC3)c3oc4ncccc4c3n2)c1` the remaining signal was 93.5% (cell-free assay; 0.5 µM).
`CCOC(=O)c1cc2cc(-c3cc(C(=O)NCc4ccc(C(=O)O)cc4)nn3C)ccc2[nH]1` gave a remaining binding of 94% (cell-free assay; competition with immobilised ligand; 0.1 µM).
The remaining signal of `Cc1cnn2ncc(-c3ccnc(N(C)C)n3)c2c1` is reported as 92% (cell-free assay; 1 µM).
For `Cc1ccc(Nc2nccc(N(C)c3ccc4c(C)n(C)nc4c3)n2)cc1S(N)(=O)=O`, the inhibition was 4% (enzyme activity; inhibitor; 0.3 µM).
`COc1cc(-c2cc(-c3ccc(N4CCNCC4)cc3)cnc2C)cc(OC)c1OC` gave an inhibition of 26% (enzyme activity; inhibitor; 0.1 µM).
The remaining signal of `O=C1NC(=O)c2cc(Nc3ccc(F)cc3)c(Nc3ccc(F)cc3)cc21` is reported as 96% (cell-free assay; 0.5 µM).
`N#CC1(c2ccccn2)CCN(Cc2cc(C(=O)N3CCCC3)c(=O)n3ccccc23)CC1` has a remaining binding of 89% (cell-free assay; competition with immobilised ligand; 1 µM).
The remaining activity of `Cc1[nH]c(/C=C2\C(=O)Nc3ccc(F)cc32)c(C)c1C(=O)N[C@H]1CCN(C(=O)N(C)C)C1` is reported as 88% (enzyme activity; inhibitor; 0.1 µM).
With `CSc1cccnc1N1CCN(Cc2nc3ccccc3[nH]2)CC1` the remaining binding was 100% (cell-free assay; competition with immobilised ligand; 1 µM).
With `Cc1sc(C(=O)NC2COC2)cc1-n1cc(NC(=O)Nc2c(F)cccc2Cl)cn1` the remaining activity was 104% (enzyme activity; inhibitor; 10 µM).
For `Cc1cnc(NC2CCOCC2)nc1-n1cnc(C(=O)NC(CN)c2cc(F)cc(Cl)c2)c1` (stereo not drawn), the remaining activity was 102% (enzyme activity; inhibitor; radiometric; 1 µM).
For `c1nc2c(Nc3ccc4c(c3)OCCO4)nc(Nc3ccc4c(c3)OCCO4)nc2[nH]1`, the activity vs control was 58% (enzyme activity; inhibitor; 10 µM).
With `CCCOc1ccc(OC)c(F)c1C(=O)c1ccc(C(=O)N[C@@H]2CNC[C@H]2NC(=O)c2ccc3[nH]ncc3c2)cc1` the remaining activity was 103% (enzyme activity; inhibitor; 10 µM).
The remaining activity of `COc1cc(Cl)c(C(=O)N[C@@H](CN[C@H]2CC[C@@H](N)CC2)Cc2ccc(C#N)cc2)cc1-c1ccc(CN[C@H](C)c2ccc(C)cc2)o1` is reported as 100% (enzyme activity; inhibitor; 1 µM).
`CCN(CC)c1ccc(C2=NNC(=O)CC2C)cc1[N+](=O)[O-]` (stereo not drawn) gave a remaining activity of 96% (enzyme activity; inhibitor; 10 µM).
`COc1cc2ncnc(Nc3ccc(Oc4ccccc4)c(C)c3C)c2cc1OC` gave an inhibition of -1% (enzyme activity; inhibitor; 1 µM).
`Cc1nccc(COC(=O)N2C[C@@H]3[C@@H](CNC(=O)c4ccc5[nH]nnc5c4)[C@@H]3C2)n1` gave a remaining binding of 100% (cell-free assay; competition with immobilised ligand; 1 µM).
With `CC/C(=N\NC(=O)NCc1cccc(O)c1)c1ccc(O)c(C)c1O` the inhibition was -3.8% (enzyme activity; inhibitor; 0.1 µM).
`Cc1ccc(C(=O)NCc2ccsc2)cc1C#Cc1cn(C(C)C)c2ncnc(N)c12` gave an activity vs control of 79% (enzyme activity; inhibitor; 1 µM).
`O=c1nc(-c2ccccn2)sc2ccccc12` has a remaining binding of 90% (binding; competition with immobilised ligand; 1 µM).
The remaining signal of `O=C1Nc2ccc(Cl)cc2C1=Cc1cc(Cl)c(O)c(Cl)c1` is reported as 91.5% (cell-free assay; 0.5 µM).
With `CC(C)(C)c1nc(-c2cccc(NS(=O)(=O)c3c(F)cccc3F)c2F)c(-c2ccnc(N)n2)s1` the remaining activity was 89% (enzyme activity; inhibitor; radiometric; 1 µM).
With `C=CC(=O)Nc1cc(Nc2nccc(Nc3cc(Cl)c(F)cc3C(C)(C)O)n2)c(OC)cc1N1CC[C@@H](N(C)C)C1` the inhibition was 74% (enzyme activity; inhibitor; 1 µM).
For `F[C@@H]1CCN(c2nccc(-c3cnn4ncccc34)n2)C1`, the remaining signal was 100% (cell-free assay; 1 µM).
With `Cc1ccc(NC(=O)c2ccc(C)c(C(F)(F)F)c2)cc1C#Cc1nn(C2CCC(O)CC2)c2ncnc(N)c12` (stereo not drawn) the remaining signal was 45% (cell-free assay; 10 µM).
For `C[C@@H]1CN(c2cc(-c3nn(C)c4ccc(OC5(C)CC5)cc34)ncn2)C[C@H](C)O1`, the remaining binding was 95% (cell-free assay; competition with immobilised ligand; 1 µM).
`Nc1ncnc2occ(-c3ccc(NC(=O)Nc4cc(C(F)(F)F)ccc4F)cc3)c12` gave a remaining signal of 0.1% (cell-free assay; inhibitor; 20 µM).
